GPR7 antagonist: GPR7 receptor antagonists, primary screen, cell-based, fluorescence, single concentration. AID 1861, 2009. inhibition, % at 4.4 µM. 1.1% of 290,000 active. GPR7-expressing cells, fluorescence antagonist assay; in the data active = inhibition above about 16%, passing the limit was not always enough;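 also: cells stimulated with the agonist NPW; 0% = agonist with vehicle and 100% = vehicle without agonist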
Target sequence (P48145 whole entry, looked up): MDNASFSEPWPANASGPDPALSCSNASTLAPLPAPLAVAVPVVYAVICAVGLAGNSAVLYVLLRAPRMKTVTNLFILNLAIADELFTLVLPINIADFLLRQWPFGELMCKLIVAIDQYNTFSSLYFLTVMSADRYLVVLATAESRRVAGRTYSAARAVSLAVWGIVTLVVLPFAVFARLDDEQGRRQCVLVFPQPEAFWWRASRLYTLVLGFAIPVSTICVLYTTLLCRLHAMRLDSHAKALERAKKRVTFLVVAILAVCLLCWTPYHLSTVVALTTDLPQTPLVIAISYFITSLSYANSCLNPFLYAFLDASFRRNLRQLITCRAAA
697 NFkB inh: inhibitors of PMA/ionomycin-induced NF-kB reporter, 697 cells, primary screen, B-cell NF-kB inhibitor project, cell-based, luminescence, uHTS. 0.33% of 330,000 active. inhibition, % at 4 µM. 697 B-cell NF-kB luciferase reporter, 16 h. AID 435022, 2010; in the data active = inhibition above about 35%
HSF-1 act: HSF-1 activators, primary screen, NIH3T3-HGL cells, MG132 stress, luminescence, single point | NIH3T3-HGL HSF-1 luciferase reporter, 8 h; 100% = twice DMSO control signal | activation, % at 9 µM | 1.7% of 300,000 active | AID 504408, 2011;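 active = mean replicate activation of at least 50% with a set share of replicates each reaching 50%; inconclusive = only one of those two conditions met; inactive = mean below 50% and too few replicates reaching it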;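 also: 0% = median of the neutral control wells and 100% = twice that signal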
Jurkat NFkB inh: inhibitors of induced NF-kB luciferase reporter, primary screen, TCR NF-kB activation inhibitor project, cell-based, luminescence, uHTS; Jurkat, PMA/ionomycin-induced NF-kB luciferase reporter; inhibition, % at 4 µM; 0.53% of 330,000 active; AID 435003, 2010; in the data active = inhibition above about 50%
T cruzi repl: inhibitors of intracellular T. cruzi growth, primary screen, luminescence, NIH3T3 host cells; T. cruzi beta-gal in NIH3T3, 90 h; inhibition, % (no concentration beside the values); 1.4% of 300,000 active; AID 1885, 2009;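 active = mean inhibition across valid replicates above about 55%, limit read from the data; inconclusive = mean below that limit but half or more replicates reach it; inactive = mean below it, under half of replicates reach it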;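 also: signal also drops with host cell toxicity which is not excluded here; 0% = plate median of DMSO wells and 100% = zero luminescence signal; higher percent means less beta-gal luminescence so fewer parasites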
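assay system = mouse NIH/3T3 fibroblasts infected with β-gal-expressing T. cruzi Tulahuen C4 | input = 5,000 NIH/3T3 host cells per well | buffer or medium = DMEM plus 2% FBS | timing = 3 h host attachment, then at least 90 h co-culture | measured by = GalScreen luminescence, 60 min | evaluation = luminescence reflecting intracellular parasite burden, expressed as percent inhibition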
HSF1 inh: HSF1 inhibitors in luciferase reporter cells, primary screen, cell-based, NIH3T3, luminescence; NIH3T3-HGL HSE-luciferase, MG132-induced, luminescence 8 h; active compounds read low; activity change, negative = inhibition, % at 7.5 µM (by protocol); 0.77% of 300,000 active;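 active = more than half of replicate wells show activity change below -50%, luminescence cut by over half; inconclusive = some wells, but at most half, below -50%; inactive = no replicate well below -50%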;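 also: luciferase reports HSF-1 transcriptional activity via heat shock element; 0% = median of DMSO wells and -100% = zero luminescence signal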
Jurkat NFkB conf: PMA/ionomycin-induced NF-kB reporter inhibitors, Jurkat retest, confirmation, T-cell NF-kB inhibitor project, cell-based, luminescence, single concentration; AID 435020, 2010; 27% of 2,700 active; shares compounds with Jurkat NFkB inh; inhibition, % at 4 µM; Jurkat NF-kB luciferase, 16 h;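 active = inhibition reaching about 45% at 4 µM in either replicate, limit read from the data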;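 also: plate controls were PMA/ionomycin stimulated DMSO wells for no effect and unstimulated DMSO wells for full effect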
Numbers without * were called inactive; ? = inconclusive; · = no result given. Rows were chosen to be rich in hits. Some 4.8% of all compounds tested hit in one or more screens of this group.

SMILES	GPR7 antagonist	697 NFkB inh	HSF-1 act	Jurkat NFkB inh	T cruzi repl	HSF1 inh	Jurkat NFkB conf
O=C(CSc1nnc(Cn2nnc3ccccc32)o1)N(Cc1ccc(F)cc1)c1ccccc1	20	20	42	57*	13	19	61*
CCC(C)Nc1nc2ccccc2n2c(C)nnc12 (stereo not given)	-2	0	37	-23	2	4	·
COC(=O)[C@@]1(Cc2ccc(OC)cc2)[C@@H]2C(=CC(=O)[C@H]2CC(=O)C(=O)N(C)C)CN1C(=O)c1ccccc1	4	8	·	4	·	·	·
CCc1ccc(-c2cc(C)no2)cc1S(=O)(=O)N1CCN(c2ccccc2)CC1	-1	-65	13	53*	11	15	7
Cc1ccc(-n2nnnc2-c2cnc3cc4c(cc3c2C)OCO4)cc1	11	-6	1	12	5	-4	·
Brc1ccc2c(c1)CN1CCCC1=N2	13	26	49	73*	28	16	24
Cn1cc(CN2CCN(c3ccc(Cl)cn3)CC2)c(-c2ccccc2F)n1	-3	8	0	-7	18	-2	·
Cc1ccc(-n2nnc3c(SCC(=O)NCC4CCCO4)ncnc32)cc1 (stereo not given)	5	-10	?	1	8	46	·
COc1ccc(OC)c(Nc2cc(C)nc3ccc(C)cc23)c1	·	-56	31	62*	40	-4	15
CC(=O)NCCC(=O)Nc1cc(S(=O)(=O)N2CCCCC2)ccc1N1CCCCC1	·	-5	·	0	·	·	·
COC(=O)c1[nH]c2c(c1C)C(=O)CC(c1cc(OC)ccc1OC)C2 (stereo not given)	14	-27	33	61*	4	14	29
Cc1ccc(S(=O)(=O)N2CCCCC2)cc1NC(=O)Cc1c[nH]c2ccccc12	-2	-79	-10	66*	7	-7	21
COC(=O)C(=Cc1ccc(-c2ccsc2C(=O)OC)o1)C(=O)OC	-10	4	43	7	15	31	·
COc1ccc(-c2cc3ccc(OCC(C)=O)cc3oc2=O)cc1	8	-170	62*	-154	-25	28	-105
COC(=O)c1ccc(Nc2cc(C)nc3ccc(C)cc23)cc1	-5	-62	4	59*	8	-1	29
CCOc1ccc(NC(=O)COc2cccc3c2CCN(Cc2cccnc2)C3=O)cc1	5	5	17	-3	17	5	·
O=C1C(=O)c2ccc(-c3ccccc3)cc2-c2ccccc21	0	21	-95	53*	?	-95*	24
CCc1nnc(NC(=O)C2CCCN(c3nc4ccccc4s3)C2)s1 (stereo not given)	-2	-50	-8	15	18	0	·
COc1ccc(/C=N/Nc2cc(C)nc3ccc(OC)cc23)c(OC)c1	-6	-8	16	77*	58*	-6	44
CC(Oc1ccc(Cl)cc1)/C(N)=N/O (stereo not given)	-9	-11	2	-11	-5	-5	·
CC(C)c1ccc(/C=C/C(=O)Nc2ccc(CN3CCOCC3)cc2)cc1	9	-48	6	37	9	-2	·
O=C(NCCC(=O)N1CCCC(C(F)(F)F)C1)c1ccc(Br)cc1 (stereo not given)	0	-9	13	3	-6	6	·
O=C(Nc1ccc([N+](=O)[O-])cc1)Nc1ccon1	26	20	-14	63*	-9	-15	46
COc1cccc(-c2noc(-c3cccs3)n2)c1	-4	-249	54*	-152	-1	23	-123
COc1ccc2nc(C)cc(Nc3ccc(N4CCN(C)CC4)cc3)c2c1	-14	11	40	74*	45	39	-26
SMILES	GPR7 antagonist	697 NFkB inh	HSF-1 act	Jurkat NFkB inh	T cruzi repl	HSF1 inh	Jurkat NFkB conf
CCC1(c2ccccc2)NC(=O)N(CC(=O)Nc2cc(C(F)(F)F)ccc2N2CCCC2)C1=O (stereo not given)	·	10	3	54*	4	3	-17
O=C(NCCc1ccc(F)cc1)c1cc([N+](=O)[O-])ccc1N1CCOCC1	·	5	-1	6	4	-3	·
CCCCn1cnc2c(sc3nc4c(cc32)CSC(C)(C)C4)c1=O	-9	-130	-11	-150	18	-7	-78
Cc1ccc(NC(=O)c2scc3c2CCCC3)cc1	3	-226	45	-231	0	22	-122
O=C(NCCOc1ccccc1)c1cc([N+](=O)[O-])ccc1N1CCOCC1	·	-66	·	60*	·	·	57*
CCN1/C(=C/c2cccc[n+]2C)Sc2ccc(OC)cc21	-1	-9	-19	72*	70*	-5	-5
Nc1nnnn1/N=C/C(Br)=C/c1ccccc1	4	-61	252*	57*	-16	188	16
O=C(NC1CCCCC1)c1ccc(-c2ccccc2[N+](=O)[O-])o1	-5	-175	44	-152	-6	27	-105
N#Cc1ccc(C(=O)NC(=S)N2CCN(C=O)CC2)cc1	·	1	·	-5	·	·	·
COc1ccc(N2CCN(C(=O)c3cc4c(-c5cccc(OC)c5)nn(C)c4s3)CC2)cc1	-6	15	·	15	·	·	·
CC(CN1CCCCC1)OC(=O)COc1ccc(Br)cc1 (stereo not given)	-12	18	5	2	0	7	·
CCOC(=O)c1[nH]c(C)c(C(=O)Nc2ccccc2F)c1C	2	-77	7	52*	-21	13	13
CC1(C)N=C(N)N=C(N)N1c1ccc(Oc2ccc(Cl)cc2)c(Cl)c1	-3	29	5	82*	55*	-6	66*
Cc1ccc(NC(=O)/C(Cl)=C\c2ccccc2)cc1	·	-102	6	-223	-1	-10	-126
O=C(O)C(=O)/C(=C\c1ccc(Cl)cc1)c1ccc2ccccc2n1	-2	-84	30	-156	-9	10	-54
CCCCn1c(/C=N/Nc2nc3ccccc3[nH]2)nc2ccccc21	-2	-59	-4	-41	39	1	·
CS(=O)(=O)c1cnc2c(-c3ccc(F)cc3)cnn2c1N	0	-179	40	-136	-21	19	·

Bioassay records from PubChem.
